The values below come from ChEMBL document CHEMBL4033716, “The impact of the halogen bonding on D2 and 5-HT1A/5-HT7 receptor activity of azinesulfonamides of 4-[(2-ethyl)piperidinyl-1-yl]phenylpiperazines with antipsychotic and antidepressant properties” (Bioorg Med Chem, 2017).

The source made the active and inactive calls. The calls are words filed in the database; no cut-off is given here.

Usually Ki stands for a measure of affinity in units of concentration, obtained from inhibition or displacement. By inhibition is commonly meant the drop in the measured response relative to a control, in per cent.

In assay [1] the target is T1, D(2) dopamine receptor (Homo sapiens, UniProt P14416). Briefly: Displacement of [3H]-Raclopride from human dopamine D2L receptor expressed in HEK293 cell membranes after 1 hr by microbeta liquid scintillation counting analysis. The essentials:
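HEK293 membranes expressing human D2L. Incubated 1 h at 37°C, rapid filtration. 1 µM (+)butaclamol defined nonspecific binding. Triplicates at 7–8 concentrations, 10⁻¹¹–10⁻⁴ M. Ki via Cheng-Prusoff, ≥3 experiments.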
A general note: Displacement assays read how much labelled ligand stays bound in the presence of the test substance.

The target of assay [2] is 5-hydroxytryptamine receptor 6 (Homo sapiens, UniProt P50406). Briefly: Displacement of [3H]-LSD from human 5-HT6 receptor expressed in HEK293 cell membranes after 1 hr by microbeta liquid scintillation counting analysis. The essentials: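 Human 5-HT6 stably expressed in HEK293; cell membranes washed by two 35 000 g spins. Buffer 50 mM Tris-HCl, 0.5 mM EDTA, 4 mM MgCl₂. Incubated 1 h at 37°C, filtered. Nonspecific binding with 10 µM methiothepine. 7–8 concentrations (10⁻¹¹–10⁻⁴ M) in triplicate. Ki by Cheng-Prusoff, ≥3 experiments.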
Sequence of 5-hydroxytryptamine receptor 6 (P50406 whole entry): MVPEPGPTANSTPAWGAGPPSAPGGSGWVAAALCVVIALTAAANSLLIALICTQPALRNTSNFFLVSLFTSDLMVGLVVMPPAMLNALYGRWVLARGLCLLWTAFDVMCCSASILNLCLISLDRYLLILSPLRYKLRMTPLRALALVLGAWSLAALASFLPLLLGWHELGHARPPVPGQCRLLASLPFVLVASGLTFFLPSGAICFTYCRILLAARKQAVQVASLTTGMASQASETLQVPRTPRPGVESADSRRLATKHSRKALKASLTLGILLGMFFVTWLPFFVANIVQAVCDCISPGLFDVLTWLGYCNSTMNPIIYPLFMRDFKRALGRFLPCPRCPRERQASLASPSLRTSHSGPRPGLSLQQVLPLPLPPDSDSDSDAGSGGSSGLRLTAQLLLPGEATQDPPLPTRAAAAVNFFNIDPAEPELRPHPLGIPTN

Assay [3] deals with 5-hydroxytryptamine receptor 2A (Homo sapiens, UniProt P28223). Briefly: Displacement of [3H]-Ketanserin from human 5-HT2A receptor expressed in HEK293 cell membranes after 1 hr by microbeta liquid scintillation counting analysis. The procedure, abridged: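 Competition binding on membranes from HEK293 cells stably expressing human 5-HT2A, prepared by homogenization and two 35 000 g centrifugations. Incubated 1 h at 37°C, then filtered and counted. Triplicate points at 7–8 concentrations, 10⁻¹¹–10⁻⁴ M. Ki from Cheng-Prusoff, ≥3 separate experiments.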
Sequence of 5-hydroxytryptamine receptor 2A (P28223 whole entry): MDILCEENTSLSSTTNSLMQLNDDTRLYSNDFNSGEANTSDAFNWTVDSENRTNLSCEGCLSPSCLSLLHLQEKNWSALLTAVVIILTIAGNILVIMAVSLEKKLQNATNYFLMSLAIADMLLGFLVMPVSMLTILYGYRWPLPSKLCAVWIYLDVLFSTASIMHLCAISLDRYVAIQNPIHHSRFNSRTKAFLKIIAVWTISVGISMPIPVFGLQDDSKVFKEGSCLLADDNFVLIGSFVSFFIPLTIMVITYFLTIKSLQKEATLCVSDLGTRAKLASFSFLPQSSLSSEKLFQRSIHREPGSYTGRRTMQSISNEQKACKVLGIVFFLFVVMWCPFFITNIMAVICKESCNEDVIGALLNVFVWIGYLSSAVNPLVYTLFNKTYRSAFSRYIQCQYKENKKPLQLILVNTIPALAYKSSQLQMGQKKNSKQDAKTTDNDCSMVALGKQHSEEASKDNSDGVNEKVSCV

Assay [4] addresses T2, 5-hydroxytryptamine receptor 1A (Homo sapiens, UniProt P08908).
T2 sequence (P08908 whole entry): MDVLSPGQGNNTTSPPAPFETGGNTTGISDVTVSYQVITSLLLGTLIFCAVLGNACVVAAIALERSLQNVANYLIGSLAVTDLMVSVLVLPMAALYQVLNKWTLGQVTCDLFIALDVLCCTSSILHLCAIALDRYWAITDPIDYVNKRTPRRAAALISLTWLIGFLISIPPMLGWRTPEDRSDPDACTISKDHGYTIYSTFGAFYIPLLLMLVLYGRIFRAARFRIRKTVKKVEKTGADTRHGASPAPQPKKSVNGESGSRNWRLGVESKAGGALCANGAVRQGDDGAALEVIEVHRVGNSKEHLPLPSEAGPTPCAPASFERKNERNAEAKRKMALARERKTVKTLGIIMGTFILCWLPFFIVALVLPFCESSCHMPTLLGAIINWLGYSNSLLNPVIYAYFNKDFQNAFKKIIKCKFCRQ
Briefly: Displacement of [3H]-8-OH-DPAT from human 5-HT1A receptor expressed in HEK293 cell membranes after 1 hr by microbeta liquid scintillation counting analysis. The procedure, abridged: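 HEK293 membranes with stably expressed human 5-HT1A, washed by two 35 000 g spins. Buffer 50 mM Tris-HCl, 0.1 mM EDTA, 4 mM MgCl₂, 10 μM pargyline, 0.1% ascorbate. Incubated 1 h at room temperature, then rapid filtration. 10 µM 5-HT defined nonspecific binding. Tested in triplicate over 10⁻¹¹–10⁻⁴ M (7–8 concentrations). Ki via Cheng-Prusoff, mean of ≥3 experiments.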

For assay [5], the target named is T3, 5-hydroxytryptamine receptor 7 (Homo sapiens, UniProt P34969). Briefly: Displacement of [3H]-5-CT from human 5-HT7 receptor expressed in HEK293 cell membranes after 1 hr by microbeta liquid scintillation counting analysis. The procedure, abridged:
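Membranes from HEK293 pellets stably expressing human 5-HT7b, homogenized and centrifuged twice at 35 000 g (4°C) with 15 min 37°C incubation between. Buffer 50 mM Tris-HCl, 4 mM MgCl₂, 10 μM pargyline, 0.1% ascorbate. Incubated 1 h at 37°C, then filtered. Nonspecific binding defined with 10 µM 5-HT. Triplicates at 7–8 concentrations (10⁻¹¹–10⁻⁴ M). Ki by Cheng-Prusoff, ≥3 experiments.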

In assay [6] the test system is Mus musculus. Briefly: Antipsychotic activity in CD-1 mouse assessed as inhibition of MK-801-induced hyperlocomotor activity at 5 to 20 mg/kg, ip pretreated with MK-801 for 15 mins followed by compound administration for 60 mins. Format: functional, organism-based. The essentials:
(§1)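 Male CD-1 mice, tested in the light phase, observer blind. Test compounds i.p. 60 min and MK-801 i.p. 15 min before testing, in distilled water at 10 ml/kg; vehicle controls. After 30 min cage habituation, ambulation recorded by activity monitor for 1 h in 5-min bins. 8–10 animals/group; mean ± SEM, one-way ANOVA with Bonferroni test.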

Assay [7] deals with T1, D(2) dopamine receptor. Briefly: Antagonist activity at human dopamine D2 receptor expressed in HEK293 cells at 1 uM assessed as inhibition of dopamine-induced cAMP production. Format: functional, cell-based. The procedure, abridged: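 Cellular cAMP antagonist assay run by a contract lab on HEK293 cells stably expressing human D2 receptor. Compound tested at 10⁻⁶ M. Result given as % inhibition of the control agonist response to dopamine 30 nM.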
(In general: Changes in cAMP serve as a functional read-out for many G protein-coupled receptors.)

The target of assay [8] is T4, 5-hydroxytryptamine receptor 1A (Homo sapiens) (UniProt P08908).
T4 sequence (whole entry): T2 sequence (P08908 whole entry)
Briefly: Antagonist activity at human 5-HT1A receptor expressed in HEK293 cells assessed as inhibition of 8-OH-DPAT-induced cAMP production at 1 uM by fluorescence assay. The format is functional, cell-based. The procedure, abridged:
(§2)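 Cellular cAMP functional antagonist assay run by a contract lab. Human 5-HT7 receptor was stably expressed in CHO cells, and human 5-HT1A in HEK293 cells. Read-out was % inhibition of the control agonist response.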

Assay [9] deals with T3, 5-hydroxytryptamine receptor 7. Briefly: Antagonist activity at human 5-HT7 receptor expressed in CHOK1 cells assessed as inhibition of serotonin-induced cAMP production at 1 uM after 30 mins by HTRF assay. Format: functional, cell-based. The procedure, abridged: as §2
The test system of assay [10] is Mus musculus. Briefly: Antidepressant-like activity in Swiss albino mouse assessed as decrease in immobility time at 0.625 mg/kg measured last 4 mins of 6 mins test by forced swim test relative to control. Format: functional. More on the design: scale not given: the % may be the effect or the level left. The essentials: (§3)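 Male Swiss albino mice (22–26 g), used once, observer blind. Drugs dissolved in distilled water, given i.p. at 10 ml/kg: test compounds 60 min, citalopram 30 min before testing; controls got vehicle. Mice placed 6 min in a cylinder with 10 cm water at 23–25°C; immobility scored over the last 4 min. 7–12 mice/group; one-way ANOVA then Bonferroni.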

Assay [11] concerns Mus musculus. Briefly: Antipsychotic activity in CD-1 mouse assessed as inhibition of MK-801-induced hyperlocomotor activity at 10 to 20 mg/kg, ip pretreated with MK-801 for 15 mins followed by compound administration for 60 mins. The format is functional, organism-based. The procedure, abridged:
as §1

For assay [12], the system named is Mus musculus. Briefly: Antipsychotic activity in CD-1 mouse assessed as inhibition of MK-801-induced hyperlocomotor activity administered ip pretreated with MK-801 for 15 mins followed by compound treatment for 60 mins. Format: functional. The note with it: CD-1, ip, read-out: MED. The essentials:
as §1

In assay [13] the test system is Mus musculus. Briefly: Antidepressant-like activity in Swiss albino mouse assessed as decrease in immobility time administered ip for 30 mins measured last 4 mins of 6 mins test by forced swim test relative to control. The format is functional. The note with it: read-out: MED. The procedure, abridged:
as §3

The subject of assay [14] is Mus musculus. Briefly: Antidepressant-like activity in Swiss albino mouse assessed as decrease in immobility time at 1.25 mg/kg, ip for 30 mins measured last 4 mins of 6 mins test by forced swim test relative to control. More on the design: scale not given: the % may be the effect or the level left. Format: functional. The essentials:
as §3

Assay [15] concerns Mus musculus. Briefly: Antipsychotic activity in CD-1 mouse assessed as inhibition of dizocilpine-induced hyperlocomotor activity at 0.5 mg/kg, ip pretreated with dizocilpine for 15 mins followed by compound administration for 60 mins. The format is functional, organism-based. The essentials: as §1
The test system of assay [16] is Mus musculus. Briefly: Antipsychotic activity in CD-1 mouse assessed as inhibition of MK-801-induced hyperlocomotor activity at 2.5 to 30 mg/kg, ip pretreated with MK-801 for 15 mins followed by compound administration for 60 mins. The format is functional, organism-based. The procedure, abridged: as §1

T1 sequence (P14416 whole entry): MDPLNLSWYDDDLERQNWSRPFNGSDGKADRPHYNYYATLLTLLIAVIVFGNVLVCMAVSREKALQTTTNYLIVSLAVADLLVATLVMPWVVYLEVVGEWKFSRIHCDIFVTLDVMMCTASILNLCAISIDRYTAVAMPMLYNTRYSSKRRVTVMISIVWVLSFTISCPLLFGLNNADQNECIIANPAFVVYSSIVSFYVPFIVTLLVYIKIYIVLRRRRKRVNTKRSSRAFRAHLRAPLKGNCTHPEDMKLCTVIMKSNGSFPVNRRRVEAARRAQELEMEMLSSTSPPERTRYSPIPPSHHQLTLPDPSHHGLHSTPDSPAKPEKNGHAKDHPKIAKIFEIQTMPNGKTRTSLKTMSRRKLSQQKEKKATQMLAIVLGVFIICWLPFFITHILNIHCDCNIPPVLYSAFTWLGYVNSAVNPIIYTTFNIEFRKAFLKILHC
T3 sequence (P34969 whole entry): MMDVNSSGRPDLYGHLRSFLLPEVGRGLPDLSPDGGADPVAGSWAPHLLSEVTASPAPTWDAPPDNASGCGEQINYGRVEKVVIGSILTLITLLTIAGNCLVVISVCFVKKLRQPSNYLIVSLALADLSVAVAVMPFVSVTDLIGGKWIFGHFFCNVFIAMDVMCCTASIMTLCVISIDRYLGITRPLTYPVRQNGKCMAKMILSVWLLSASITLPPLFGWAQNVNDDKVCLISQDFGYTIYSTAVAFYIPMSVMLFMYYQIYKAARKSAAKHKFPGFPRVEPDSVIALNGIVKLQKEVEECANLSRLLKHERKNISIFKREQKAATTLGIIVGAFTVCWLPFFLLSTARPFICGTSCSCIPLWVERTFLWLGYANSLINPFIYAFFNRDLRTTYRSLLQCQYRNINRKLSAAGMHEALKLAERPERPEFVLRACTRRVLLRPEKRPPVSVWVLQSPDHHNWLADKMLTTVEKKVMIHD

In the case of `O=S(=O)(c1cccc2ncccc12)N1CCC(CCN2CCN(c3ccccc3)CC2)CC1`, the inhibitory constant (Ki) in [1] is 1.24 µM; in [2], 6.71 µM; in [3] it was 0.646 µM; in assay [4], 0.749 µM; in [5], 0.209 µM.
Consider `O=S(=O)(c1cncc2ccccc12)N1CCC(CCN2CCN(c3cccc(Cl)c3Cl)CC2)CC1`, for which the Ki in assay [1] is 0.03 µM; in assay [2] it was 0.309 µM; in [3], 0.371 µM; in [4] it was 0.029 µM; in [5] it was 0.039 µM. In assay [6], the inhibition result was “inactive”. Further, the values for the inhibition in [7], in assay [8] and in [9] were 79%, 64% and 75%, respectively.
Take `O=S(=O)(c1cccc2ncccc12)N1CCC(CCN2CCN(c3cccc(Cl)c3Cl)CC2)CC1`: the Activity in assay [10] came to 23%. Moreover, the Ki amounted to 0.036 µM in assay [1]; 0.401 µM in [2]; 0.286 µM in [3]; 0.045 µM in assay [4]; 0.055 µM in assay [5]. For the same compound, the inhibition entry in assay [11] was “Active”. In addition, the minimal effective dose in assay [12] was 10 mg/kg; in assay [13] (in the assay text read “for 60 mins” for “for 30 mins”), 0.625 mg/kg. Further, the inhibition was 88% in assay [7], 63% in assay [8] and 69% in assay [9].
For `O=S(=O)(c1cncc2ccccc12)N1CCC(CCN2CCN(c3ccc(Cl)c(Cl)c3)CC2)CC1`, the inhibitory constant (Ki) in [1] is 0.145 µM; in [2], 1.04 µM; in assay [3], 0.179 µM; in assay [4] it was 0.324 µM; in assay [5] it was 0.036 µM.
With `CN(C)CCCC1(c2ccc(F)cc2)OCc2cc(C#N)ccc21` (stereo unspecified) [CITALOPRAM], the Activity in assay [14] is on record as 28%.
For the compound `O=S(=O)(c1cccc2ncccc12)N1CCC(CCN2CCN(c3ccc(Cl)cc3)CC2)CC1`, the Ki in [1] was 0.141 µM; in assay [2], 1.02 µM; in assay [3], 0.152 µM; in [4], 0.74 µM; in [5] it was 0.037 µM.
In the same order, the values of `O=S(=O)(c1cccc2ncccc12)N1CCC(CCN2CCN(c3cccc(C(F)(F)F)c3)CC2)CC1` are 0.149 µM, 0.64 µM, 0.53 µM, 0.04 µM and 0.056 µM.
As to `O=S(=O)(c1cncc2ccccc12)N1CCC(CCN2CCN(c3ccc(F)cc3)CC2)CC1`, the Ki was determined as 0.418 µM in assay [1]; 1.86 µM in assay [2]; 0.156 µM in [3]; 0.975 µM in assay [4]; 0.014 µM in assay [5].
In the same order, the values of `O=S(=O)(c1cncc2ccccc12)N1CCC(CCN2CCN(c3ccccc3)CC2)CC1` are 1.22 µM, 2.41 µM, 0.41 µM, 0.543 µM and 0.174 µM.
As for `O=C1CCc2ccc(OCCCCN3CCN(c4cccc(Cl)c4Cl)CC3)cc2N1`, the inhibition result in assay [15] was “Active”.
In the case of `O=S(=O)(c1cccc2ncccc12)N1CCC(CCN2CCN(c3ccc(Cl)c(Cl)c3)CC2)CC1`, the Ki in [1] worked out at 0.121 µM; in assay [2], 0.791 µM; in [3], 0.336 µM; in [4], 0.257 µM; in assay [5], 0.052 µM.
For the compound `O=S(=O)(c1cccc2ncccc12)N1CCC(CCN2CCN(c3cccc(F)c3)CC2)CC1`, the Ki in assay [1] turned out to be 1.82 µM; in assay [2] it was 8.28 µM; in [3], 0.665 µM; in assay [4], 0.609 µM; in assay [5], 0.165 µM.
With `O=S(=O)(c1cncc2ccccc12)N1CCC(CCN2CCN(c3cccc(F)c3)CC2)CC1`, the Ki in [1] turned out to be 1.01 µM; in [2], 3.8 µM; in assay [3] it was 0.691 µM; in [4], 0.37 µM; in assay [5], 0.142 µM.
As to `O=S(=O)(c1cccc2ncccc12)N1CCC(CCN2CCN(c3ccc(F)cc3)CC2)CC1`, the inhibition constant Ki was 0.223 µM in assay [1]; 1.46 µM in assay [2]; 0.139 µM in [3]; 0.759 µM in assay [4]; 0.029 µM in assay [5].
As to `O=S(=O)(c1cncc2ccccc12)N1CCC(CCN2CCN(c3cccc(C(F)(F)F)c3)CC2)CC1`, the Ki in [1] stood at 0.148 µM; in assay [2], 1.02 µM; in [3] it was 0.161 µM; in [4], 0.03 µM; in assay [5], 0.052 µM.
In the same order, the values of `O=S(=O)(c1cccc2ncccc12)N1CCC(CCN2CCN(c3cccc(Cl)c3)CC2)CC1` are 0.076 µM, 0.445 µM, 0.197 µM, 0.054 µM and 0.037 µM.
Take `O=S(=O)(c1cncc2ccccc12)N1CCC(CCN2CCN(c3ccc(Cl)cc3)CC2)CC1`: the minimal effective dose amounted to 5 mg/kg in [12] and 30 mg/kg in assay [13]. Moreover, the inhibition entry in assay [16] was “Active”.
